UBC13 inh: blocks human UBC13 polyubiquitin chain formation | 330,000 tested, 0.47% active | inhibition, % at 20 µM | TR-FRET | P61088; in the data active = inhibition above about 45%, passing the limit was not always enough
Target sequence (P61088 whole entry, looked up): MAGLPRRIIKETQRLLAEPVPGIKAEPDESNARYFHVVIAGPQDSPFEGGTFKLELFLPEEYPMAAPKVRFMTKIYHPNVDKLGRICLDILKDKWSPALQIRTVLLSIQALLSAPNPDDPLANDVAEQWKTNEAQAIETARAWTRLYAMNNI
XBP1 UPR activ: adaptive UPR (XBP1) activation; CHO-XBP1 luciferase reporter, IRE1-XBP1 UPR activation, luminescence; percent of tunicamycin response, DMSO as zero; activation, % at 20 µM; 330,000 tested, 0.33% active;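 active = versus positive control, 20 µM dose yields 30% or more activation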
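Material – CHO cell line with stable XBP1 luciferase reporter · Buffer or medium – F12 plus 10% FBS · Compound – single point, 20 µM final compound, 1% DMSO · Schedule – 16-18 h cell attachment at 37 °C, then 6 h compound exposure · Signal – Steady-Glo luminescence read · Benchmarks – high control tunicamycin 10 µg/mL final, low control DMSO vehicle only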
CHOP UPR activ: activators of apoptotic arm of unfolded protein response (CHOP); CHO-CHOP luciferase reporter, UPR activation, luminescence; percent of tunicamycin response over DMSO baseline; activation, % at 10 µM; 330,000 tested, 0.34% active; AID 449763;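 active = at 10 µM dose, activation of 40% or more, normalized to positive control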
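measured by = luciferase luminescence | assay system = CHO-CHOP cells, stable luciferase reporter of PERK-eIF2a-CHOP signalling | amount = 500 reporter cells seeded per well | timing = 6 h compound exposure at 37 °C after overnight seeding | controls = positive tunicamycin 10 µg/mL, negative DMSO alone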
Apaf-1 inh: human Apaf-1 inhibition. AID 489030. 330,000 tested, 0.71% active. O14727. reconstituted apoptosome caspase-3 activity, DEVD-Rh110 fluorescence. inhibition, % at 20 µM; active = inhibition of at least 40% at 20 µM
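System: reconstituted apoptosome with Apaf-1, cytochrome c, caspase-9, procaspase-3, dATP; Signal: Rh110 fluorescence intensity; Schedule: 30 min compound preincubation, 50 min activation, room temperature; Reagent: cytochrome c trigger plus (Z-DEVD)2-Rh110 caspase-3 substrate.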
Mdm2-MdmX inh: human Mdm2/MdmX binding inhibition; AID 485346; 330,000 tested, 3% active; O15151+Q00987; inhibition, % at 8 µM; SaOS-2 split-luciferase Mdm2/MdmX complementation, luminescence;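 active = inhibition of at least 50% at 8 µM in the primary screen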
UPR XBP1 confirm: adaptive UPR (XBP1) activation, confirmed | shares compounds with XBP1 UPR activ | CHO-XBP1 IRE1-XBP1 luciferase reporter, luminescence | activation, % at 20 µM | 1,000 tested, 63% active | AID 485299;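 active = reporter signal at least 30% of the positive control's activation in two or more of four replicate wells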
Casp3 UBC13 ctr: caspase-3 inhibition (UBC13 counter-screen); shares compounds with UBC13 inh; Recombinant caspase-3, Caspase-Glo 3/7 luminescence, 60 min; inhibition, % at 20 µM; 1,400 tested, 4% active; AID 488856;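 active = mean inhibition across replicates above about 26%, limit read from the data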
Target sequence (P42574 whole entry, looked up): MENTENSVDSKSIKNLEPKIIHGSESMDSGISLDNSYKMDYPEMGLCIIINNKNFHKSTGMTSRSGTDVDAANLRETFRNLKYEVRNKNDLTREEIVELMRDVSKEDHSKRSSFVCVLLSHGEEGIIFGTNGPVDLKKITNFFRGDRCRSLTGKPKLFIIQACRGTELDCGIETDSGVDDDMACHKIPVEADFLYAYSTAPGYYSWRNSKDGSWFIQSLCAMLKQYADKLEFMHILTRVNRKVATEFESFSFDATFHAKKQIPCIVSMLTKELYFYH
UBC13 confirm: confirmation of human UBC13 polyubiquitin inhibitors; shares compounds with UBC13 inh; UBC13 polyubiquitination, TR-FRET, biochemical; inhibition, % at 10 µM; 1,400 tested, 68% active; in the data active = inhibition above about 45%
Mdm2-MdmX conf: human Mdm2/MdmX binding inhibition, confirmed | luminescent assay | shares compounds with Mdm2-MdmX inh | inhibition, % at 8 µM | AID 489028 | 10,000 tested, 55% active; in the data active = inhibition above about 40%
FLuc counter: inhibits full-length luciferase, flagging false Mdm2/MdmX hits; AID 504607; SaOS-2 full-length luciferase counterscreen, luminescence; inhibition, % at 8 µM; shares compounds with Mdm2-MdmX inh; 6,200 tested, 77% active;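 active = mean inhibition at 8 µM reaching about 37%, which flags the compound as non-specific, limit read from the data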;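 note: p53-null SaOS-2 cells with luciferase driven by a doxycycline-inducible promoter; compound on cells about two nights before reading with doxycycline added after day one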
Apaf-1 inh conf2: Apaf-1 inhibition, single-dose confirmed; AID 504614; reconstituted apoptosome, caspase-3 DEVD-Rh110 fluorescence; shares compounds with Apaf-1 inh; inhibition, % at 20 µM; 1,800 tested, 25% active;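 active = mean inhibition of at least 40% at 20 µM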
Rh110 quench: Rh110 signal interference in Apaf-1 inhibitor counter-screen; shares compounds with Apaf-1 inh; Rh110 fluorescence interference, quenched caspase reaction; activation (fluorescence interference), % at 20 µM; 1,800 tested, under 10 active;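 active = signal rise of 40% or more at 20 µM, treated as a fluorescence artifact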
Apaf1 inh interf: Apaf-1 inhibitor counter-screen fluorescence artifact; shares compounds with Apaf-1 inh; fluorescence interference counterscreen, Apaf-1 assay format; IC50, µM; 460 tested, under 10 active; AID 588538; call rule not given here
Hits are given with their value; – = inactive; · = not tested or not shown. Shown are actives, neighbours in structure and some others; about 4.1% of the full set was active somewhere.

SMILES	UBC13 inh	XBP1 UPR activ	CHOP UPR activ	Apaf-1 inh	Mdm2-MdmX inh	UPR XBP1 confirm	Casp3 UBC13 ctr	UBC13 confirm	Mdm2-MdmX conf	Apaf-1 inh conf2	Rh110 quench	others
CC(C)(C)c1cc(-c2nc(N)nc(N)n2)c(O)c(C(C)(C)C)c1	51	58	–	–	68	30	–	–	–	·	·
Cc1ccc(CN2C(=O)C(=O)c3cc(C)ccc32)cc1	–	35	–	–	67	29	·	·	–	·	·
Cc1cccc(OCc2n(CC(=O)OC3CC(C)CCC3C(C)C)c3ccccc3[n+]2C)c1 (stereo unspecified)	59.2	32.5	–	50.3	94.5	–	–	91.8	96.3	·	·	FLuc counter=55.8
COC(=O)c1ccccc1NC(=O)c1cc(-c2cccs2)on1	–	32	–	–	60	–	·	·	–	·	·
COCCNS(=O)(=O)c1cc2[nH]c3c(c2cc1C)C(=O)CC(C)(C)C3	–	–	–	–	–	·	·	·	·	·	·
C/C(=N\NC(=O)c1cc(O)ccc1O)c1cccc(NC(=O)c2cccc(Cl)c2)c1	–	–	–	–	–	·	·	·	·	·	·
O=C(c1cc([N+](=O)[O-])ccc1N1CCOCC1)N1CCN(S(=O)(=O)c2ccc(F)cc2)CC1	–	–	–	–	–	·	·	·	·	·	·
COc1ccc(-c2c/c(=N\c3nc(-c4ccccc4)c(C)s3)c3ccccc3o2)cc1O	–	34	–	–	84	39	·	·	57	·	·	FLuc counter=95
COC(=O)c1c(NC(=O)c2nc3ccccc3s2)sc2c1CC(C)(C)NC2(C)C	97	41	–	58	98	48	–	87	64	–	–	FLuc counter=53
O=C(CN(Cc1ccc(F)cc1)C(=O)CCC(=O)Nc1ccccn1)NCCc1ccccc1	–	–	–	–	–	·	·	·	·	·	·
COc1ccc(-c2nn(-c3ccccc3)cc2/C=N/N2C(=O)CSC2=S)cc1	–	39	–	–	97	27	·	·	–	·	·
CCCCCCCCCCOC(=O)Cn1c(COc2ccccc2OC)[n+](C)c2ccccc21	64	77	–	71	100	52	–	68	89	65	–	FLuc counter=–;Apaf1 inh interf=–
Cc1ccc(S(=O)(=O)N2CCN(C(C)C(=O)Nc3ccccc3-c3ccccc3)CC2)cc1 (stereo unspecified)	–	–	–	–	–	·	·	·	·	·	·
COc1ccc(-c2sc3ccccc3c2-c2ccc(O)cc2)cc1	–	–	–	–	–	·	·	·	·	·	·
Cc1c(OCc2ccc(C(=O)O)o2)ccc2c3c(c(=O)oc12)CCC3	–	–	–	–	–	·	·	·	·	·	·
CCc1ccc(Nc2n[n+](-c3ccccc3)c(-c3ccc(OCc4ccccc4)cc3)s2)cc1	–	–	–	–	–	·	·	·	·	·	·
CC(=O)Nc1ccc(C(=O)CSc2nnnn2C2CCCC2)cc1	–	–	–	–	–	·	·	·	·	·	·
Cc1ccc(SCc2cn3c(C)csc3n2)cc1	–	–	–	–	–	·	·	·	·	·	·
COc1ccc(-c2nc3ccccc3n2Cc2ccccc2)cc1	–	–	–	–	–	·	·	·	·	·	·
O=C(O)CCCCCNC(=O)c1ccc(Br)cc1	–	–	–	–	–	·	·	·	·	·	·
CC1=CC(C)(C)n2c(O)c(N=NC(N)=S)c3cc(C)cc1c32	57	31	–	–	–	–	–	52	·	·	·
NC1=NC[C@@H](CC2CCCCC2)N1CCc1cc(C(F)(F)F)cc(C(F)(F)F)c1	91	49	–	79	99	55	–	101	100	50	–	FLuc counter=51;Apaf1 inh interf=–
CN(C)CCCN(C(=O)c1ccc(S(=O)(=O)N2CCc3ccccc3C2)cc1)c1nc2ccc(F)cc2s1	55	31	–	70	97	71	–	99	–	46	–	Apaf1 inh interf=–
Cc1cc(C)c(S(=O)(=O)Nc2ccc3c4c(cccc24)CC3)c(C)c1	–	30	–	43	75	–	·	·	63	–	–	FLuc counter=107
CC(C)C[C@H](NC(=O)c1nc[nH]c1C(=O)NCC(=O)OC(C)(C)C)C(=O)OC(C)(C)C	–	–	–	–	–	·	·	·	·	·	·
SMILES	UBC13 inh	XBP1 UPR activ	CHOP UPR activ	Apaf-1 inh	Mdm2-MdmX inh	UPR XBP1 confirm	Casp3 UBC13 ctr	UBC13 confirm	Mdm2-MdmX conf	Apaf-1 inh conf2	Rh110 quench	others
COc1ccccc1-c1sc2cc3c(cc2c1-c1ccc(OCCN2CCCCC2)cc1)OCO3	77	35	–	59	98	36	–	69	42	–	–	FLuc counter=39
Cc1ccc2nc(N(CCCN(C)C)C(=O)c3ccc(S(=O)(=O)N4CCc5ccccc5C4)cc3)sc2c1	78	93	–	53	100	49	–	110	52	–	–	FLuc counter=–
O=C(OCc1ccc(Cl)cc1Cl)c1ccncc1	–	–	–	–	–	·	·	·	·	·	·
c1cc(SC2CCCCC2)cc(-c2nc3cnccn3c2NC2CCCCC2)c1	–	196	–	41	89	171	·	·	–	–	–
CCC(C)n1c(NC(=O)c2ccccc2)c(C#N)c2nc3ccccc3nc21 (stereo unspecified)	–	63	–	93	–	–	·	·	·	–	–
COc1ccc(-c2sc3cc4c(cc3c2C#CC2(N)CCCCC2)OCO4)cc1	85	34	–	72	79	–	–	89	–	–	–
COc1cc(NC2CCCCC2O)c2nc(-c3ccc(Cl)cc3)ccc2c1 (stereo unspecified)	–	31	–	55	–	–	·	·	·	–	–
COc1ccc(NC(=O)Nc2c(C)n(C)n(-c3ccccc3)c2=O)c(OC)c1	–	–	–	–	–	·	·	·	·	·	·
Cc1ccc(C(=O)C[n+]2cc(Br)cc(Br)c2)cc1	–	–	–	–	–	·	·	·	·	·	·
COc1ccc(C(NC(C)=O)c2c(O)ccc3ccccc23)cc1OC (stereo unspecified)	–	–	–	–	–	·	·	·	·	·	·
